Data: ChEMBL document CHEMBL2434897, “Synthesis of 15-methylene-eburnamonine from (+)-vincamine, evaluation of anticancer activity, and investigation of mechanism of action by quantitative NMR” (Bioorg Med Chem Lett, 2013)

Experiments:
[1] = test system: LNCaP; test: Cytotoxicity against human LNCAP cells after 96 hrs by MTS assay; type: functional, cell-based
Outline: (§1)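 Cells kept in RPMI-1640 with 10% FBS and 1% penicillin/streptomycin at 37 °C under humidified 5% CO2. Seeded at 25,000 cells/well (KMS-12BM, RPMI-8226, U266) or 5000 cells/well (LNCaP), then exposed to graded drug concentrations or DMSO vehicle for 96 h. MTS read-out at OD 492 nm. LC50 from four-parameter logistic fit of log-transformed, vehicle-normalized OD; ≥3 independent experiments in triplicate.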

[2] = test system: RPMI-8226; test: Cytotoxicity against human RPMI8226 cells after 96 hrs by MTS assay; type: functional, cell-based; conditions: RPMI-8226, 96 h; outline: as §1
[3] = Cytotoxicity against human KMS-12-BM cells after 96 hrs by MTS assay; type: functional, cell-based; outline: as §1
[4] = Cytotoxicity against human FnMSC cells after 96 hrs by MTS assay; type: cell-based; conditions: read-out: LC50
[5] = test system: MDA-MB-231; test: Cytotoxicity against human MDA-MB-231 cells after 96 hrs by MTS assay; type: functional, cell-based; conditions: MDA-MB-231, 96 h
[6] = test system: U-266; test: Cytotoxicity against human U266 cells after 96 hrs by MTS assay; type: functional, cell-based; conditions: U-266, 96 h; outline: as §1

Row | Structure (SMILES) | LC50 [1] [µM] | LC50 [2] [µM] | LC50 [3] [µM] | CC50 at 96 h [4] [µM] | LC50 [5] [µM] | LC50 [6] [µM]
1 | C=C1C(=O)n2c3c(c4ccccc42)CCN2CCC[C@]1(CC)[C@@H]32 | 9.5 | 12.2 | 4 | 16.7 | 14.1 | 4.3
2 | CC[C@]12CCCN3CCc4c(n(c5ccccc45)C(=O)C1)[C@@H]32 [VINBURNINE] | > 100 | > 100 | > 100 |  | 41.8 | > 100
